# Experimental data pooled from the literature.
# Lines come from different studies, so protocols differ.
# Cell line: PC-3
# Read-out: cell growth or viability
# Technique: MTT
SMILES,conditions,IC50 [µM]
Cc1nc(N(C)c2ccc3c(c2)/C(=C/c2ccccc2Cl)C(=O)N3C)c2ccccc2n1,,23.7
Cc1ccc(-c2cc(-c3c(Cl)cccc3Cl)c3c(=O)[nH]c(=O)[nH]c3n2)cc1,48 h,48.9
Nc1n[nH]c2nc(-c3cccc(O)c3)cc(-c3cc4ccccc4nc3N3CCOCC3)c12,72 h,0.0564
Cc1ccc(-c2cc(-c3c(Cl)cccc3Cl)c3c(=O)n(C)c(=O)n(C)c3n2)cc1,48 h,9.89
[NH2][Pt]([NH2])([Cl])[Cl],,8.3
COc1ccc(-c2cc(-c3ccc(C)cc3)nc3c2c(=O)n(C)c(=O)n3C)cc1OC,48 h,38.9
COc1cc2ncnc(N(C)c3ccc4c(c3)/C(=C/c3cccc(Cl)c3)C(=O)N4C)c2cc1OC,,5.5
COc1cccc2c1C(=O)c1c(O)c3c(c(O)c1C2=O)C[C@@](O)(C(=O)CO)C[C@@H]3O[C@H]1C[C@H](N)[C@H](O)[C@H](C)O1,72 h,0.61
CCOc1nc(-c2cccc(O)c2)cc(-c2cc3ccccc3nc2N2CCOCC2)c1C#N,72 h,0.118
COc1ccc(-c2cc(-c3cc(OC)ccc3OC)c3c(=O)[nH]c(=O)[nH]c3n2)cc1,48 h,19.1
CCCOc1nc(-c2cccc(O)c2)cc(-c2cc3ccccc3nc2N2CCOCC2)c1C#N,72 h,0.155
Cc1nc(Nc2ccc3c(c2)/C(=C/c2ccccc2C)C(=O)N3)c2ccccc2n1,,26.7
CCOc1nc(-c2cccc(O)c2)cc(-c2cc3cc(Cl)ccc3nc2N2CCOCC2)c1C#N,72 h,0.174
Cc1nc(Nc2ccc3c(c2)CC(=O)N3)c2ccccc2n1,,20.6
